Measured values taken from ChEMBL document CHEMBL5038608, “Design, synthesis, and biological evaluation of novel pyrrolidinone small-molecule Formyl peptide receptor 2 agonists” (Eur J Med Chem, 2021).
≈ marks a conversion by molar mass, not a printed value. Calls of active or inactive are those of the source. The calls are words filed in the database; no cut-off is given here.

Key:
Neutrophil = experiment: Inhibition of cell adhesion in human Neutrophils assessed as reduction on neutrophil at 1 to 100 uM incubated for 30 mins by DAPI staining based immunofluorescence assay; format: functional; conditions: dose 1-100 µM
Method in brief: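 Neutrophils isolated from healthy donor blood (Polymorphprep) and suspended in HBSS/20 mM HEPES/0.25% BSA/Ca2+, pH 7.4, at 0.5 × 10⁶/mL. Pre-incubated with agonists (final 1:5 dilution) 30 min at 37 °C. Then adhered 20 min at 37 °C on plates coated with P-selectin and ICAM-1 (1 µg/mL each), BSA-blocked. PFA-fixed and DAPI-stained; four images per well counted. 3 independent experiments × 3 technical replicates.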

[1] = Microsomal stability in mouse liver microsomes assessed as half life at 1 uM preincubated for 5 mins followed by NADPH regenerating system addition measured after 30 mins by LC-MS/MS analysis; format: ADME, Microsome; conditions: t1/2, time 35 min
Method in brief: (§1)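 Human or mouse liver microsomes (0.2 mg/mL protein) with compound at 1 µM final, pre-incubated 5 min at 37 °C. Reaction started with NADPH generating solution and agitated at 37 °C, with samples quenched up to 30 min. Centrifuged; supernatant analysed in triplicate by LC-MS.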

[2] = Microsomal stability in human liver microsomes assessed as half life at 1 uM preincubated for 5 mins followed by NADPH regenerating system addition measured after 30 mins by LC-MS/MS analysis; format: ADME, Microsome; conditions: t1/2, time 35 min; method in brief: as §1
[3] = molecular target: T1, N-formyl peptide receptor 2 (Homo sapiens, UniProt P25090); experiment: Agonist activity at human FPR2 expressed in HEK293-A cells assessed as ERK phosphorylation level incubated for 5 mins by ELISA assay; format: functional, cell-based
T1 sequence (P25090 whole entry): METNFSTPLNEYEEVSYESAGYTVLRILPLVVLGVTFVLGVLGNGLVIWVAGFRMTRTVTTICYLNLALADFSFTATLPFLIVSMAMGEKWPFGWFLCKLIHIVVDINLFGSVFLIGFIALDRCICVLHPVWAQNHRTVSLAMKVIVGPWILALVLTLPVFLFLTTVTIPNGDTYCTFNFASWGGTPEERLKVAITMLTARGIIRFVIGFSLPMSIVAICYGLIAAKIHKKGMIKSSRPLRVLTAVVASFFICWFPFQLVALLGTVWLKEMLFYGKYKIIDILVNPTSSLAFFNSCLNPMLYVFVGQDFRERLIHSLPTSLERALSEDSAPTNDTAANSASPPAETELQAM
Method in brief: (§2)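 HEK293A cells stably transfected with human FPR1 or FPR2, seeded at 2 × 10⁴/well and grown 48 h. Serum-starved 3 h, then stimulated 5 min with compounds in serum-free DMEM, top concentration 30 µM, 1/3 serial dilutions. Lysed in ice-cold buffer; p-ERK1/2 (pT202/Y204) measured by SimpleStep ELISA (OD). Expressed as increment over basal.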

[4] = molecular target: T1, N-formyl peptide receptor 2; experiment: (§3) Agonist activity at FPRL1 (unknown origin) expressed in CHO-K1 cells assessed as stimulation of beta-arrestin recruitment incubated for 150 mins by beta-galactosidase based PathHunter assay; format: functional, cell-based
Method in brief: (§4)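 PathHunter CHO-K1 FPRL1 cells expressing β-gal enzyme-fragment complementation, 5000 cells/well, held overnight at 37 °C. Stimulated with half-log serial dilutions of compounds (10 mM stocks in PBS) for 150 min at 37 °C. High control was WKYMVm at 100 nM. Detection reagent added for 60 min at RT in the dark, then chemiluminescence read.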

[5] = molecular target: T2, N-formyl peptide receptor 2 (Homo sapiens) (UniProt P25090); experiment: Agonist activity at human FPR2 expressed in HEK293-A cells assessed as maximal ERK phosphorylation level at 30 uM incubated for 5 mins by ELISA assay; format: functional, cell-based; conditions: filed as agonist
T2 sequence (whole entry): T1 sequence (P25090 whole entry)
Method in brief: (§5)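 HEK293A cells stably transfected with human FPR1 or FPR2, in DMEM with 10% FCS, seeded 2×10⁴/well and grown 48 h. Serum-starved 3 h, then stimulated 5 min with compounds in serum-free DMEM (1/3 serial dilutions from top concentration). W peptide was the positive control. Lysed in ice-cold buffer. p-ERK1/2 (pT202/Y204) measured by ELISA OD and expressed as increment over basal per receptor.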

[6] = AUC extrapolated in C57BL6 mouse at 10 mg/kg, ip; format: ADME, organism-based; conditions: in vivo
Method in brief: (§6)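 Male C57BL6 mice, single intraperitoneal dose of 10 mg/kg as a clear solution in DMSO 10%/PEG400 35%/PG 25%/water 30%. 12 mice used: 9 dosed, 3 for blank plasma. Each mouse bled three times. Plasma concentration measured at eight time points over 24 h.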

[7] = molecular target: T2, N-formyl peptide receptor 2 (Homo sapiens); experiment: Agonist activity at FPRL1 (unknown origin) expressed in CHO-K1 cells assessed as increase in calcium mobilization […] incubated for 2.5 hrs by cellular based FLIPR assay; format: functional, cell-based
Method in brief: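 CHO-K1 cells overexpressing human FPR2 (PathHunter FPRL1 line), plated at 20,000/well in F-12 with 10% FBS and held 1 h RT, then overnight at 37 °C. Calcium 6 dye loaded 2 h at 37 °C, then 30 min RT in the dark. Compounds were half-log serially diluted from 10 mM stocks in HBSS with 20 mM HEPES. Cytosolic Ca2+ rise read on FLIPR Tetra.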

[8] = molecular target: T3, fMet-Leu-Phe receptor (Homo sapiens) (UniProt P21462); experiment: Agonist activity at human FPR1 expressed in HEK293-A cells assessed as maximal ERK phosphorylation level at 30 uM incubated for 5 mins by ELISA assay; format: functional, cell-based; method in brief: as §5
T3 sequence (whole entry): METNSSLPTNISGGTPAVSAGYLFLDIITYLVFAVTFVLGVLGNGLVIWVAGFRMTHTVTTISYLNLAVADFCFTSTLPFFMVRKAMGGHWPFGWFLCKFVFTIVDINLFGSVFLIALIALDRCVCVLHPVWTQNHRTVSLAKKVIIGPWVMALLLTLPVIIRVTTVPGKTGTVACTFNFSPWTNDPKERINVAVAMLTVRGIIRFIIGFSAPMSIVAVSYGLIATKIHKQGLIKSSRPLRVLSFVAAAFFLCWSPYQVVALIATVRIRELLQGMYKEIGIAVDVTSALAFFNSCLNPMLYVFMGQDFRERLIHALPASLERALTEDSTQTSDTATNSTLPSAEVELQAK

[9] = Tmax in C57BL6 mouse at 10 mg/kg, ip; format: ADME, organism-based; conditions: in vivo; method in brief: as §6
[10] = AUC (0 to infinity) in C57BL6 mouse at 10 mg/kg, ip; format: ADME, organism-based; design: time infinity, route intraperitoneal, dose 10 mg/kg; conditions: in vivo
[11] = Distribution coefficient, logD of compound at pH 7.4 by shake flask method based LC-MS/MS analysis; format: physicochemical; conditions: octanol/water, read-out: logD
Method in brief: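 Shake-flask method: compound diluted from 10 mM DMSO stock into equal volumes of octanol and PBS, final concentration 100 µM. Shaken 12 h, then centrifuged. Both layers analysed in triplicate by LC-MS/MS (MRM, C8 UPLC). LogD = log10 of the octanol/buffer peak-area ratio.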

[12] = Half life in C57BL6 mouse at 10 mg/kg, ip; format: ADME, organism-based; conditions: in vivo; method in brief: as §6
[13] = MRT(0 to t) in C57BL6 mouse at 10 mg/kg, ip; format: ADME, organism-based; conditions: in vivo; method in brief: as §6
[14] = molecular target: T1, N-formyl peptide receptor 2; experiment: Agonist activity at FPRL1 (unknown origin) expressed in CHO-K1 cells assessed as increase in calcium mobilization incubated for 2.5 hrs by cellular based FLIPR assay; format: functional, cell-based
Method in brief: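 CHO-K1 cells overexpressing hFPR2, plated at 20,000 cells/well in F-12 with 10% FBS and held overnight at 37 °C. Loaded with FLIPR Calcium 6 dye for 2 h at 37 °C, then 30 min at RT in the dark. Compounds were half-log serially diluted from 10 mM stocks in HBSS/20 mM HEPES. Cytosolic Ca2+ rise read on FLIPR Tetra. WKYMVm served as control.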

[15] = Kinetic solubility of compound in PBS at pH 7.4 by UV-VIS absorption spectrophotometry analysis; format: physicochemical; conditions: PBS, read-out: Kinetic_solubility
Method in brief: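 A 10 mM DMSO stock was diluted into PBS pH 7.4 at a target of 200 µM (final PBS:DMSO 98:2), in triplicate. Agitated 500 rpm for 90 min, then filtered. Filtrate diluted to PBS:DMSO 80:20 and its UV absorbance compared against a 200–6.75 µM standard series to give the concentration remaining in solution.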

[16] = Cmax in C57BL6 mouse at 10 mg/kg, ip measured upto 24 hrs; format: ADME, organism-based; design: route intraperitoneal, dose 10 mg/kg, time <=24; conditions: in vivo; method in brief: as §6
fMet-Leu-Phe receptor = molecular target: T4, fMet-Leu-Phe receptor (Homo sapiens, UniProt P21462); experiment: Agonist activity at human FPR1 expressed in HEK293-A cells assessed as ERK phosphorylation level incubated for 5 mins by ELISA assay; format: functional, cell-based; conditions: read-out: EC50; method in brief: as §2
T4 sequence (P21462 whole entry): T3 sequence (whole entry)

[17] = AUC (0 to t) in C57BL6 mouse at 10 mg/kg, ip; format: ADME, organism-based; design: dose 10 mg/kg; conditions: in vivo
[18] = molecular target: T2, N-formyl peptide receptor 2 (Homo sapiens); experiment: Agonist activity at FPRL1 (unknown origin) expressed in CHO-K1 cells assessed as stimulation of beta-arrestin recruitment […] incubated for 150 mins by beta-galactosidase based PathHunter assay; format: functional, cell-based
Method in brief: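 PathHunter CHO-K1 FPRL1 cells carry complementing β-galactosidase fragments. Plated at 5000/well, held 1 h RT, then overnight at 37 °C. Compounds were half-log serially diluted from 10 mM stocks in PBS. Stimulation 150 min at 37 °C; W-peptide (WKYMVm, 100 nM) was the high control. Detection reagent added for 60 min RT in the dark, with chemiluminescence read-out.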

[19] = molecular target: T2, N-formyl peptide receptor 2 (Homo sapiens); experiment: as §3; format: functional, cell-based; method in brief: as §4
[20] = filed as agonist, time 0.067 hrs, in the assay text read “measured for 240 s” for “incubated for 2.5 hrs”

SMILES: O=C(Nc1ccc(Br)cc1)NC1CCN(c2ccccc2)C1=O (centres undefined)
- Activity (Neutrophil): Dose-Dependent Effect
- half-life at 1 µM [1]: > 6.67 h
- half-life at 1 µM [2]: > 6.67 h
- EC50 [3]: 7360 nM
- EC50 ([4]; read-out: EC50): 300 nM
- Emax [5]: 69%
- %AUCextra [6]: 18.17%
- Emax [7, 20]: 73%
- Emax [8]: 15%
- Tmax [9]: 0.25 h
- AUC(0-inf) [10]: 35000 ng·h/mL
- logD [11]: > 4
- half-life [12]: 9.42 h
- MRT last [13]: 9.2 h
- EC50 ([14]; read-out: EC50): 430 nM
- solubility kinetic [15]: 15 µM (≈ 5.61 µg/mL)
- Cmax [16]: 3610 ng/mL
- EC50 (fMet-Leu-Phe receptor): 1740 nM
- AUC(0-t) [17]: 28600 ng·h/mL

SMILES: CC(C)(C)OC(=O)N1CC(N2CCC(NC(=O)Nc3ccc(Br)cc3)C2=O)C1 (centres undefined)
- half-life at 1 µM [1]: 1.87 h
- half-life at 1 µM [2]: 1.88 h
- EC50 ([4]; read-out: EC50): 2350 nM
- Emax ([18]; filed as agonist): 103%
- Emax [7, 20]: 67%
- logD [11]: > 4
- EC50 ([14]; read-out: EC50): 410 nM
- solubility kinetic [15]: 222 µM (≈ 101 µg/mL)

SMILES: O=C(Nc1ccc(Br)cc1)NC1CCN(CC2CCN(Cc3ccccc3)CC2)C1=O (centres undefined)
- half-life at 1 µM [1]: 2.02 h
- half-life at 1 µM [2]: 3.78 h
- EC50 ([4]; read-out: EC50): 2250 nM
- Emax ([18]; filed as agonist): 93%
- Emax [7, 20]: 99%
- logD [11]: 2.5
- EC50 ([14]; read-out: EC50): 250 nM
- solubility kinetic [15]: 192 µM (≈ 93.2 µg/mL)

SMILES: CC(C)n1cc(N2CCC(NC(=O)Nc3ccc(Br)cc3)C2=O)cn1 (centres undefined)
- half-life at 1 µM [1]: 2.66 h
- half-life at 1 µM [2]: 5.37 h
- Emax [19]: inactive
- Emax [18]: inactive
- logD [11]: 3.7
- EC50 ([14]; read-out: EC50): 884 nM
- solubility kinetic [15]: 1 µM (≈ 0.406 µg/mL)

SMILES: O=C(Nc1ccc(Br)cc1)NC1CCN(C2CCN(Cc3ccccc3)C2)C1=O (stereo in doubt; 18)
- half-life at 1 µM [1]: 0.6 h
- half-life at 1 µM [2]: 0.933 h
- EC50 ([4]; read-out: EC50): 700 nM
- logD [11]: 3
- EC50 ([14]; read-out: EC50): 370 nM
- solubility kinetic [15]: 207 µM (≈ 94.7 µg/mL)

SMILES: O=C(Nc1ccc(Br)cc1)NC1CCN(Cc2ccccc2)C1=O (centres undefined)
- half-life at 1 µM [1]: 2.12 h
- half-life at 1 µM [2]: 2.8 h
- EC50 ([4]; cho-k1): Not Active
- Emax [18]: inactive
- Emax ([7]; time 2.5 hrs): inactive
- logD [11]: 4.4
- EC50 ([14]; cho-k1): Not Active
- solubility kinetic [15]: 75 µM (≈ 29.1 µg/mL)

SMILES: O=C(Nc1ccc(Br)cc1)NC1CCN(C2CCN(Cc3ccccc3)CC2)C1=O (centres undefined)
- half-life at 1 µM [1]: 1.17 h
- half-life at 1 µM [2]: 1.87 h
- EC50 ([4]; read-out: EC50): 2870 nM
- Emax ([18]; filed as agonist): 96%
- Emax [7, 20]: 76%
- logD [11]: 3.5
- EC50 ([14]; read-out: EC50): 350 nM
- solubility kinetic [15]: 152 µM (≈ 71.7 µg/mL)
